In general, IC50 refers to the concentration that gives 50% inhibition. For orientation: EC50 means the concentration needed to bring the measured effect to its halfway point.

Active and inactive are the calls of the source. No cut-off for these calls is given here.

The target in assay [1] is T1, Programmed cell death protein 1/Programmed cell death 1 ligand 1 (Homo sapiens, UniProt Q9NZQ7). The experiment in a line: Inhibition of human PD-1/PD-L1 interaction assessed as blockade activity incubated for 15 mins by HTRF assay. The assay is classed as protein-complex assay. A digest of the protocol:
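Tag1-PD-L1 and Tag2-PD-1 proteins preincubated with compound (0.1 nM to 10 μM, triplicate) 15 min at room temperature, then anti-Tag1-Eu³⁺/anti-Tag2-XL665 added for 2 h at room temperature. Excitation 337 nm, emission 665 and […]. Signal taken as 665/615 ratio ×10 000; IC50 fitted from inhibition rates.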

The test system of assay [2] is Jurkat. Briefly: Cytotoxicity against human Jurkat cells expressing PD-1/NFAT/Luc assessed as inhibition of cell viability at 0.1 to 10 uM incubated for 24 hrs by CCK8 assay. The assay is classed as functional, cell-based. The conditions noted are these: dose 0.1-10 µM. A digest of the protocol: (§1)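 PD-1⁺/NFAT-luc/Jurkat cells seeded at 20 000 per well, treated with compound in medium with 1% final DMSO for 24 h. CCK8 added for 4 h, then absorbance read.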

Assay [3] has as its system MC-38. The experiment in a line: Cytotoxicity against mouse MC38 cells assessed as inhibition of cell viability at 0.1 to 10 uM incubated for 24 hrs by MTT assay. Type of assay: functional, cell-based. The note with it: dose 0.1-10 µM. A digest of the protocol: (§2)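 PD-L1⁺/aAPC/CHO-K1 cells (2000/well) or MC38 cells (5000/well) allowed to adhere for 12 h, then exposed to compound in medium with 1% final DMSO for 24 h. MTT added for 4 h, medium replaced with DMSO, absorbance read.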
Background: Formazan colour is commonly taken as a measure of viable cells.

The subject of assay [4] is CHO-K1. Briefly: Cytotoxicity against CHO-K1 cells expressing PD-L1/aAPC assessed as inhibition of cell viability at 0.1 to 10 uM incubated for 24 hrs by MTT assay. Type of assay: functional, cell-based. The note with it: Cricetulus griseus, dose 0.1-10 µM. Put shortly: as §2
The subject of assay [5] is CHO-K1. Briefly: Cytotoxicity against CHO-K1 cells expressing PD-L1/aAPC assessed as inhibition of cell viability at 10 uM incubated for 24 hrs by MTT assay. The note with it: Cricetulus griseus. The assay is classed as functional, cell-based. Put shortly:
as §2

Assay [6] addresses T1, Programmed cell death protein 1/Programmed cell death 1 ligand 1. The experiment in a line: Inhibition of human PD-1/PD-L1 interaction in human Jurkat cells expressing PD-1/NFAT/Luc cocultured with CHO-K1 cells expressing PD-L1/aAPC assessed as Jurkat T-lymphocyte activation measured after 6 hrs by luciferase reporter gene based luminescence assay. The assay is classed as cell-based. In general terms: In a reporter assay the amount or activity of a reporter protein is the signal.

In assay [7] the target is Programmed cell death protein 1/Programmed cell death 1 ligand 1 (Homo sapiens) (UniProt Q15116+Q9NZQ7). The note with it: Jurkat, time 6.0 hrs.
The test system of assay [8] is MC-38. The experiment in a line: Cytotoxicity against mouse MC38 cells assessed as inhibition of cell viability at 10 uM incubated for 24 hrs by MTT assay. Type of assay: functional, cell-based. A digest of the protocol:
as §2

The subject of assay [9] is Jurkat. The experiment in a line: Cytotoxicity against human Jurkat cells expressing PD-1/NFAT/Luc assessed as inhibition of cell viability at 10 uM incubated for 24 hrs by CCK8 assay. Type of assay: functional, cell-based. A digest of the protocol:
as §1

T1 sequence (Q15116 whole entry): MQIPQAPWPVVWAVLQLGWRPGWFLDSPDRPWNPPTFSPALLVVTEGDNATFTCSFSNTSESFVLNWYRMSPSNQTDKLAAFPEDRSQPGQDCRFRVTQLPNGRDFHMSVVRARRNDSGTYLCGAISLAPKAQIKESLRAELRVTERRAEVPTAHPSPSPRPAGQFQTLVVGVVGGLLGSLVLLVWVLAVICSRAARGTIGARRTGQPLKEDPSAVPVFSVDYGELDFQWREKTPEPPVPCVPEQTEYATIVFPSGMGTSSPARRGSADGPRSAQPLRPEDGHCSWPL
T1 sequence (Q9NZQ7 whole entry): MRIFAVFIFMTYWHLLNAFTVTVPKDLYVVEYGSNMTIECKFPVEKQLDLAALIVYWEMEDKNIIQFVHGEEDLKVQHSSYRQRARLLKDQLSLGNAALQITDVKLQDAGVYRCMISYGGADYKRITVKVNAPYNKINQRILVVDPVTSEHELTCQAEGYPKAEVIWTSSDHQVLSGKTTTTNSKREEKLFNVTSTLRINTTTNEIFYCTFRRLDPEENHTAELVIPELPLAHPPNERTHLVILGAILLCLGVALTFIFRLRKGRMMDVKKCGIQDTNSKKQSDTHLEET

As to `Cc1c(COc2ccc(CN[C@H](CO)C(=O)O)c(OCc3ccc4nsnc4c3)c2)cccc1-c1ccccc1`, the concentration for half-maximal inhibition (IC50) in [1] stood at 206 nM.
In the case of `OC[C@H](O)CNCc1cc(Cl)c(OCc2cccc(-c3ccccc3)c2Br)cc1OCc1ccc2nonc2c1`, the IC50 in [1] is 14.6 nM.
As for `NS(=O)(=O)CCNCc1cc(Cl)c(OCc2cccc(-c3ccccc3)c2Br)cc1OCc1ccc2nonc2c1`, the IC50 in assay [1] stood at 342 nM.
Regarding `O=C(O)[C@@H](CO)NCc1cc(Cl)c(OCc2cccc(-c3cccc(OCCO)c3)c2Cl)cc1OCc1ccc2nonc2c1`, the IC50 in assay [1] was determined as 101 nM.
For the compound `Cc1c(COc2cc(OCc3ccc4nonc4c3)c(CN[C@H](CO)C(=O)O)cc2Cl)cccc1-c1ccccc1`, in [1], the IC50 stood at 16.6 nM.
For `O=C(O)[C@@H](CO)NCc1cc(Cl)c(OCc2cccc(-c3ccccc3)c2Cl)cc1OCc1ccc2nonc2c1`, in assay [1], the IC50 came out at 3.3 nM.
Still for that read-out and setting: as for `O=C1CC[C@@H](CNCc2cc(Cl)c(OCc3cccc(-c4ccccc4)c3Cl)cc2OCc2ccc3nonc3c2)N1`, the figure is 21.6 nM.
Regarding `O=C(O)[C@@H](CO)NCc1cc(Cl)c(OCc2cccc(-c3cccc(F)c3)c2Cl)cc1OCc1ccc2nonc2c1`, in assay [1], the IC50 came out at 6.5 nM. The result in the assay with Jurkat [2], with MC-38 [3] and with CHO-K1 [4] was inactive.
For `Clc1cc(CNCCN2CCCCC2)c(OCc2ccc3nonc3c2)cc1OCc1cccc(-c2ccccc2)c1Cl`, in assay [1], the 50% inhibitory concentration (IC50) was found to be 291 nM.
For `OCCNCc1cc(Cl)c(OCc2cccc(-c3ccccc3)c2Br)cc1OCc1ccc2nonc2c1`, the IC50 in assay [1] is 30.8 nM.
The same measure, in the same setting: for `O=C(O)[C@@H](CO)NCc1cc(Cl)c(OCc2cccc(-c3cccc(F)c3F)c2Cl)cc1OCc1ccc2nonc2c1` the value was 162 nM.
Turning to `CC(=O)NCCNCc1cc(Cl)c(OCc2cccc(-c3ccccc3)c2Br)cc1OCc1ccc2nonc2c1`, the half-inhibitory concentration (IC50) in assay [1] stood at 130 nM.
Same read-out and setting: as for `COc1cccc(-c2cccc(COc3cc(OCc4ccc5nonc5c4)c(CN[C@H](CO)C(=O)O)cc3Cl)c2Br)c1`, the figure is 7.8 nM; as for `O=C(O)[C@@H](CO)NCc1cc(Cl)c(OCc2cccc(-c3cccc(Cl)c3)c2Br)cc1OCc1ccc2nonc2c1`, 24.3 nM; as for `O=C(O)[C@@H](CO)NCc1cc(F)c(OCc2cccc(-c3ccccc3)c2Cl)cc1OCc1ccc2nonc2c1`, 9.5 nM.
Same read-out and setting: as for `O=C(O)[C@@H](CO)NCc1cc(Cl)c(OCc2cccc(-c3cccc(O)c3)c2Cl)cc1OCc1ccc2nonc2c1`, the figure is 58.7 nM; as for `CS(=O)(=O)c1ccc(-c2cccc(COc3cc(OCc4ccc5nonc5c4)c(CN[C@H](CO)C(=O)O)cc3Cl)c2Cl)cc1`, greater than 1000 nM; as for `O=C(O)C1CN(Cc2cc(Cl)c(OCc3cccc(-c4ccccc4)c3Br)cc2OCc2ccc3nonc3c2)C1`, 52.3 nM.
For `Cc1c(COc2ccc(CN[C@H](CO)C(=O)O)c(OCc3cccc(C#N)c3)c2)cccc1-c1ccccc1`, in [1], the half-maximal inhibitory concentration (IC50) is 35.8 nM. In addition, the outcome in the assay with CHO-K1 [5], in the assay on MC-38 [8] and in the assay with Jurkat [9] was Active. For the same compound, the 50% effective concentration (EC50) in assay [6] is 2080 nM. In assay [7], the RLU was 1.83.
`OC1CCC(NCc2cc(Cl)c(OCc3cccc(-c4ccccc4)c3Br)cc2OCc2ccc3nonc3c2)CC1` (stereo not drawn): the IC50 in assay [1] came to 57.2 nM.
With `Cc1c(COc2ccc(CN[C@H](CO)C(=O)O)c(OCc3ccc4ccoc4c3)c2)cccc1-c1ccccc1`, the 50% inhibitory concentration (IC50) in assay [1] is 2340 nM.
`CC(C)(C)OC[C@@H](NCc1cc(Cl)c(OCc2cccc(-c3ccccc3)c2Cl)cc1OCc1ccc2nonc2c1)C(=O)N[C@H](CO)C(=O)O`: the IC50 in assay [1] was 393 nM.
`OC1CCN(Cc2cc(Cl)c(OCc3cccc(-c4ccccc4)c3Br)cc2OCc2ccc3nonc3c2)CC1`: the half-maximal inhibitory concentration (IC50) in assay [1] amounted to 1050 nM.
As to `Cc1c(COc2ccc(CN[C@H](CO)C(=O)O)c(OCc3cccc4nonc34)c2)cccc1-c1ccccc1`, in [1], the concentration for half-maximal inhibition (IC50) was determined as 2160 nM.
Take `O=C(O)[C@@H](CO)NCc1cc(F)c(OCc2cccc(-c3ccccc3)c2Br)cc1OCc1ccc2nonc2c1`: the IC50 in assay [1] was 7.8 nM. In addition, the outcome in the assay on Jurkat [2], with MC-38 [3] and in the assay with CHO-K1 [4] was inactive.
On to `O=C(O)[C@@H](CO)NCc1cc(Cl)c(OCc2cccc(-c3cccc(OCCCO)c3)c2Br)cc1OCc1ccc2nonc2c1`, for which the IC50 in assay [1] was found to be 30.9 nM.
Turning to `O=C(O)[C@@H](CO)NCc1cc(Br)c(OCc2cccc(-c3ccccc3)c2Br)cc1OCc1ccc2nonc2c1`, in [1], the 50% inhibitory concentration (IC50) stood at 27.5 nM.
Consider `CC(C)C[C@H](NCc1cc(Cl)c(OCc2cccc(-c3ccccc3)c2Cl)cc1OCc1ccc2nonc2c1)C(=O)N[C@H](CC(C)C)C(=O)O`, for which, in assay [1], the concentration for half-maximal inhibition (IC50) was found to be 1580 nM.
For the compound `CN1CCN(Cc2cc(Cl)c(OCc3cccc(-c4ccccc4)c3Br)cc2OCc2ccc3nonc3c2)CC1`, the IC50 in [1] came to 3590 nM.
Take `O=C(O)CNCc1cc(Cl)c(OCc2cccc(-c3ccccc3)c2Br)cc1OCc1ccc2nonc2c1`: the IC50 in [1] was 33.7 nM.
Turning to `O=C(O)[C@@H]1CCCCN1Cc1cc(Cl)c(OCc2cccc(-c3ccccc3)c2Br)cc1OCc1ccc2nonc2c1`, the half-maximal inhibitory concentration (IC50) in assay [1] was 13.3 nM.
As to `O=C(O)[C@@H](CO)NCc1cc(Cl)c(OCc2cccc(-c3cccc(F)c3)c2Br)cc1OCc1ccc2nonc2c1`, the IC50 in assay [1] was 8.2 nM. Also, the result in the assay on Jurkat [2], in the assay with MC-38 [3] and in the assay on CHO-K1 [4] was inactive.
As for `Cc1c(COc2ccc(CN[C@H](CO)C(=O)O)c(OCc3ccc4nonc4c3)c2)cccc1-c1ccccc1`, in [1], the IC50 is 33.7 nM.
Consider `COc1nc(OCc2cccc(-c3ccccc3)c2C)ccc1CNCCNC(C)=O`, for which the result with CHO-K1 [5], in the assay on MC-38 [8] and in the assay on Jurkat [9] was Active.
On to `O=C(O)[C@H]1C[C@@H](O)CN1Cc1cc(Cl)c(OCc2cccc(-c3ccccc3)c2Br)cc1OCc1ccc2nonc2c1`, for which the concentration for half-maximal inhibition (IC50) in assay [1] turned out to be 24.3 nM. Further, the result with CHO-K1 [5], in the assay on MC-38 [8] and in the assay on Jurkat [9] was Active.
Consider `O=C(O)[C@@H](CO)NCc1ccc(OCc2cccc(-c3ccccc3)c2C(F)(F)F)cc1OCc1ccc2nonc2c1`, for which the IC50 in [1] was found to be 1380 nM.
Consider `O=C(O)[C@@H](CO)NCc1cc(Cl)c(OCc2cccc(-c3ccc(F)cc3)c2Cl)cc1OCc1ccc2nonc2c1`, for which, in assay [1], the IC50 was determined as 56.1 nM.
As to `O=C(O)[C@@H](CO)NCc1cc(Cl)c(OCc2cccc(-c3cccc(OCCCO)c3)c2Cl)cc1OCc1ccc2nonc2c1`, the IC50 in assay [1] was 60.9 nM.
On the same count and under the same terms, for `O=S(=O)(O)CCNCc1cc(Cl)c(OCc2cccc(-c3ccccc3)c2Br)cc1OCc1ccc2nonc2c1` the value was 26.9 nM; for `OC[C@@H](O)CNCc1cc(Cl)c(OCc2cccc(-c3ccccc3)c2Br)cc1OCc1ccc2nonc2c1`, 15.9 nM.
On to `O=C(O)[C@@H](CO)NCc1cc(Cl)c(OCc2cccc(-c3ccccc3)c2F)cc1OCc1ccc2nonc2c1`, for which the 50% inhibitory concentration (IC50) in assay [1] worked out at 3.5 nM. The outcome in the assay with Jurkat [2], with MC-38 [3] and with CHO-K1 [4] was inactive.
